From ChEMBL document CHEMBL2424551, “Synthesis, in vitro evaluation and molecular modelling of naphthalimide analogue as anticancer agents” (2013)
Calls of active or inactive are those of the source. The rule behind the calls is not given here.

Columns and labels:
Type in all cases: functional
[1] = Cytotoxicity against human leukemia cells after 48 hrs by SRB assay; settings: Leukemia cell
Method in brief: (§1)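 Five-concentration screen (10-fold or ½-log serial dilutions) on the 60-line panel. Cells grown in RPMI 1640 with 5% FBS and 2 mM L-glutamine, plated at 5000–40,000/well by doubling time, preincubated 24 h at 37 °C, 5% CO2, then exposed 48 h. Time-zero plates TCA-fixed. SRB stain, Tris-solubilized, A515. GI50, TGI and LC50 derived from Tz, C and Ti.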

KM12 = assay: Growth inhibition of human KM12 cells at 10 uM after 48 hrs by SRB assay; settings: KM12, 48 h, read-out: GI
Method in brief: (§2)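 Cells grown in RPMI 1640 with 5% FBS and 2 mM L-glutamine, plated at 5000–40,000 cells/well by doubling time and preincubated 24 h (37 °C, 5% CO2); a time-zero plate is TCA-fixed. Single dose added, then 48 h incubation. Fixed with cold TCA, stained with 0.4% SRB, dye solubilized in 10 mM Tris base, absorbance at 515 nm; percent growth vs time-zero and untreated control.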

U-251 = assay: Growth inhibition of human U251 cells at 10 uM after 48 hrs by SRB assay; settings: U-251, 48 h, read-out: GI
Method in brief: (§3)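 NCI 60-cell-line screen with a single 10 µM dose. Cells are grown in RPMI 1640 with 5% FBS and 2 mM L-glutamine, plated at 5000–40,000 cells/well according to doubling time, and preincubated 24 h at 37 °C, 5% CO2; time-zero plates are TCA-fixed at that point. Drug exposure is 48 h. Adherent cells are fixed with cold TCA, stained with 0.4% SRB in 1% acetic acid and read at 515 nm. Percent growth is calculated relative to time-zero and untreated controls and reported as GI%.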

RXF 393 = assay: Growth inhibition of human RXF393 cells at 10 uM after 48 hrs by SRB assay; settings: RXF 393, 48 h, read-out: GI; method in brief: as §2
PC-3 = assay: Growth inhibition of human PC3 cells at 10 uM after 48 hrs by SRB assay; settings: PC-3, 48 h, read-out: GI; method in brief: as §2
NCI-H23 = assay: Growth inhibition of human NCI-H23 cells at 10 uM after 48 hrs by SRB assay; settings: NCI-H23, 48 h, read-out: GI; method in brief: as §2
TK-10 = assay: Growth inhibition of human TK10 cells at 10 uM after 48 hrs by SRB assay; settings: TK-10, 48 h, read-out: GI; method in brief: as §3
[2] = Cytotoxicity against human renal cancer cells after 48 hrs by SRB assay; settings: Cancer cell lines; method in brief: as §1
OVCAR-5 = assay: Growth inhibition of human OVCAR5 cells at 10 uM after 48 hrs by SRB assay; settings: OVCAR-5, 48 h, read-out: GI; method in brief: as §2
MDA-MB-435 = assay: Growth inhibition of human MDA-MB-435 cells at 10 uM after 48 hrs by SRB assay; settings: MDA-MB-435, 48 h, read-out: GI; method in brief: as §2
SNB-75 = assay: Growth inhibition of human SNB75 cells at 10 uM after 48 hrs by SRB assay; settings: SNB-75, 48 h, read-out: GI; method in brief: as §3
IGROV-1 = assay: Growth inhibition of human IGROV1 cells at 10 uM after 48 hrs by SRB assay; settings: IGROV-1, 48 h, read-out: GI; method in brief: as §2
[3] = Growth inhibition of human EKVX cells at 10 uM after 48 hrs by SRB assay; settings: read-out: GI; method in brief: as §2
[4] = Cytotoxicity against human melanoma cells after 48 hrs by SRB assay; settings: Melanoma cell; method in brief: as §1
LOX IMVI = assay: Growth inhibition of human LOXIMVI cells at 10 uM after 48 hrs by SRB assay; settings: read-out: GI; method in brief: as §2
UACC-62 = assay: Growth inhibition of human UACC62 cells at 10 uM after 48 hrs by SRB assay; settings: UACC-62, 48 h, read-out: GI; method in brief: as §3
SF-268 = assay: Growth inhibition of human SF268 cells at 10 uM after 48 hrs by SRB assay; settings: SF-268, 48 h, read-out: GI; method in brief: as §2
NCI-H522 = assay: Growth inhibition of human NCI-H522 cells at 10 uM after 48 hrs by SRB assay; settings: NCI-H522, 48 h, read-out: GI; method in brief: as §2
Malme-3M = assay: Growth inhibition of human MALME-3M cells at 10 uM after 48 hrs by SRB assay; settings: read-out: GI; method in brief: as §2
HT-29 = assay: Growth inhibition of human HT-29 cells at 10 uM after 48 hrs by SRB assay; settings: HT-29, 48 h, read-out: GI; method in brief: as §2
BT-549 = assay: Growth inhibition of human BT549 cells at 10 uM after 48 hrs by SRB assay; settings: BT-549, 48 h, read-out: GI; method in brief: as §2
[5] = Cytotoxicity against human breast cancer cells after 48 hrs by SRB assay; settings: Cancer cell lines; method in brief: as §1
NCI-H226 = assay: Growth inhibition of human NCI-H226 cells at 10 uM after 48 hrs by SRB assay; settings: NCI-H226, 48 h, read-out: GI; method in brief: as §2
[6] = Cytotoxicity against human non-small cell lung cancer cells after 48 hrs by SRB assay; settings: Cancer cell lines; method in brief: as §1
CCRF-CEM = assay: Growth inhibition of human CCRF-CEM cells at 10 uM after 48 hrs by SRB assay; settings: read-out: GI; method in brief: as §2
[7] = Cytotoxicity against human ovarian cancer cells after 48 hrs by SRB assay; settings: Cancer cell lines; method in brief: as §1
[8] = Cytotoxicity against human CNS cancer cells after 48 hrs by SRB assay; settings: Cancer cell lines; method in brief: as §1
Hs-578T = assay: Growth inhibition of human Hs578T cells at 10 uM after 48 hrs by SRB assay; method in brief: as §2
ACHN = assay: Growth inhibition of human ACHN cells at 10 uM after 48 hrs by SRB assay; settings: read-out: GI; method in brief: as §2
[9] = Cytotoxicity against human colon cancer cells after 48 hrs by SRB assay; settings: Cancer cell lines; method in brief: as §1
[10] = Cytotoxicity against human prostate cancer cells after 48 hrs by SRB assay; settings: Cancer cell lines; method in brief: as §1
T47D = assay: Growth inhibition of human T47D cells at 10 uM after 48 hrs by SRB assay; settings: read-out: GI; method in brief: as §3
HCT-116 = assay: Growth inhibition of human HCT116 cells at 10 uM after 48 hrs by SRB assay; settings: HCT-116, 48 h, read-out: GI; method in brief: as §2
HOP-92 = assay: Growth inhibition of human HOP92 cells at 10 uM after 48 hrs by SRB assay; settings: HOP-92, 48 h, read-out: GI; method in brief: as §2
[11] = read-out: LC50 (the source's name)

## O=c1[nH]cc(F)c(=O)[nH]1 [FLUOROURACIL]
[1]
  GI50: 1.51 µM
  TGI: > 100 µM
KM12
  inhibition of growth at 10 µM: 40.7%
U-251
  inhibition of growth at 10 µM: 50.3%
RXF 393
  inhibition of growth at 10 µM: 34.3%
PC-3
  inhibition of growth at 10 µM: 58.2%
NCI-H23
  inhibition of growth at 10 µM: 39%
TK-10
  inhibition of growth at 10 µM: 66.9%
[2]
  GI50: 45.6 µM
  TGI: > 100 µM
[2]; [11]
  CC50: > 100 µM
OVCAR-5
  inhibition of growth at 10 µM: 44.3%
MDA-MB-435
  inhibition of growth at 10 µM: 36.6%
SNB-75
  inhibition of growth at 10 µM: 65.9%
IGROV-1
  inhibition of growth at 10 µM: 51.2%
[3]
  inhibition of growth at 10 µM: 58.4%
[4]
  GI50: 70.6 µM
  TGI: > 100 µM
LOX IMVI
  inhibition of growth at 10 µM: 30.4%
UACC-62
  inhibition of growth at 10 µM: 39.7%
SF-268
  inhibition of growth at 10 µM: 59%
NCI-H522
  inhibition of growth at 10 µM: 58%
Malme-3M
  inhibition of growth at 10 µM: 58.2%
HT-29
  inhibition of growth at 10 µM: 27.1%
BT-549
  inhibition of growth at 10 µM: 37.8%
[5]
  GI50: 76.4 µM
  TGI: > 100 µM
NCI-H226
  inhibition of growth at 10 µM: 69.5%
[6]
  GI50: > 100 µM
  TGI: > 100 µM
CCRF-CEM
  inhibition of growth at 10 µM: 57.1%
[7]
  GI50: 61.4 µM
  TGI: > 100 µM
[7]; [11]
  CC50: > 100 µM
[8]
  GI50: 72.1 µM
  TGI: > 100 µM
[8]; [11]
  CC50: > 100 µM
Hs-578T
  growth inhibition (GI): Active
ACHN
  inhibition of growth at 10 µM: 39.3%
[9]
  GI50: 8.4 µM
  TGI: > 100 µM
[9]; [11]
  CC50: > 100 µM
[10]
  GI50: 22.7 µM
  TGI: > 100 µM
T47D
  inhibition of growth at 10 µM: 56.7%
HCT-116
  inhibition of growth at 10 µM: 17.8%
HOP-92
  inhibition of growth at 10 µM: 50.6%
